Results on five molecules are retold here after ChEMBL document CHEMBL3286203, “Reactive oxygen species (ROS) inducible DNA cross-linking agents and their effect on cancer cells and normal lymphocytes” (J Med Chem, 2014).

As a reminder, the logP is a log measure of how a compound divides between an organic and an aqueous phase. The term GI50 denotes the concentration giving 50% growth inhibition. The term IC50 denotes the concentration at which inhibition is half-maximal.

Activity calls are given as the source filed them. The calls are words filed in the database; no cut-off is given here.

A short description of data set [1]: Drug level in deuterated phosphate buffer treated with 40 mM N,N-Bis(2-chloroethyl)-4-(4,4,5,5-tetramethyl-1,3,2-dioxaborolan-2-yl)aniline after 24 hrs by 1H-NMR analysis. It is filed as physicochemical. The method, boiled down: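 1H NMR of the boronate mustard (40 mM) held 24 h in deuterated potassium phosphate buffer (4.0 mM) with no H2O2. Solvent was 1.0 M deuterated potassium phosphate buffer/DMSO-d6/D2O = 2:450:48.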

The nature of data set [2]: 1-Octanol-PBS partition coefficient, log P of the compound. It is filed as physicochemical.
For the next data set, the system named is RPMI-8226. The data set is described as follows: Cytotoxicity against human RPMI8226 cells after 48 hrs by SRB assay. Particulars: RPMI-8226, 48 h. The data set is classed as functional. Summed up: (§1)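 GI50 from the NCI Developmental Therapeutics Program in vitro human tumor cell screen. Cell lines were maintained in RPMI 1640 with 5% fetal bovine serum and 2 mM L-glutamine. They were seeded at 5000–40 000 cells/well, depending on each line's doubling time, then exposed to drug for 48 h at 37 °C, 5% CO2.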
Background: The SRB assay estimates cell density from bound dye.

For a further data set, the system named is SW-620. The data set can be described thus: Cytotoxicity against human SW620 cells after 48 hrs by SRB assay. Particulars: SW-620, 48 h. It is filed as functional. The method, boiled down: (§2)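 GI50 from the NCI-60 DTP human tumour line screen. Lines grown in RPMI 1640 with 5% fetal bovine serum and 2 mM L-glutamine, plated at 5000–40 000 cells/well according to doubling time. Incubated 48 h at 37 °C, 5% CO2.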

The nature of data set [3]: Induction of [32P]-labeled 49-mer oligonucleotide duplex DNA 12 interstrand cross-linking (unknown origin) at purine nucleotide site using compound radiolabeled at 3' of 12a in phosphate buffer at pH 7 at 90 degC after 30 mins by PAGE.
A short description of data set [4]: Induction of [32P]-labeled 49-mer oligonucleotide duplex DNA 12 with GNC sequence at terminus (unknown origin) interstrand cross-linking at 1 mM after 16 hrs by PAGE in presence of TBHP.
A short description of data set [5]: Induction of [32P]-labeled 49-mer oligonucleotide duplex DNA 12 with GNC sequence at terminus (unknown origin) interstrand cross-linking at 50 uM after 16 hrs by PAGE in presence of H2O2. The method, boiled down: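 32P-labelled 12a (1.0 μM) annealed with 1.5 equiv of 12b in 10 mM potassium phosphate pH 7 / 100 mM NaCl (65 °C for 3 min, then slow cooling). Duplex incubated with compound (final 1 μM–5 mM), with or without H2O2, in NaCl and potassium phosphate pH 8 at room temperature for 16 h. Quenched in formamide; 20% denaturing PAGE.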

Data set [6] in a line: Induction of [32P]-labeled 49-mer oligonucleotide duplex DNA 12' with GNC sequence in middle (unknown origin) interstrand cross-linking at 1 mM after 12 hrs by PAGE in presence of H2O2.
The next data set concerns A498. The data set can be described thus: Cytotoxicity against human A498 cells after 48 hrs by SRB assay. The data set is classed as functional. Particulars: A498, 48 h. The method, boiled down:
(§3)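 GI50 was determined in the NCI Developmental Therapeutics Program in vitro 60-line cancer screen. Tumour lines were maintained in RPMI 1640 containing 5% FBS and 2 mM L-glutamine. Cells were inoculated at 5000–40 000 cells/well according to each line's doubling time before drug exposure.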

The subject of the next data set is MDA-MB-435. The data set can be described thus: Cytotoxicity against human MDA-MB-435 cells after 48 hrs by SRB assay. The data set is classed as functional. Particulars: MDA-MB-435, 48 h. The method, boiled down: as §1
A short description of data set [7]: Induction of apoptosis in human CLL cells at 10 uM after 48 hrs by Annexin/propidium iodide staining-based assay (reference value: 91%). The data set is classed as functional.
The nature of data set [8]: Induction of apoptosis in human lymphocytes at 10 uM after 24 to 48 hrs by Annexin/propidium iodide staining-based assay. The data set is classed as cell-based. Particulars: lymphocyte.
The subject of a further data set is NCI-H322M. The data set is described as follows: Cytotoxicity against human NCI-H322M cells after 48 hrs by SRB assay. The data set is classed as functional. The method, boiled down:
as §1

A further data set concerns HL-60(TB). The data set can be described thus: Cytotoxicity against human HL-60(TB) cells after 48 hrs by SRB assay. It is filed as functional. The following applies: HL-60, 48 h. The method, boiled down: as §3
Data set [9] in a line: Induction of apoptosis in human CLL cells at 10 uM after 24 hrs by Annexin/propidium iodide staining-based assay (reference value: 95%). It is filed as functional.
In another data set the test system is MCF7. The data set is described as follows: Cytotoxicity against human MCF7 cells after 48 hrs by SRB assay. It is filed as functional. The following applies: MCF7, 48 h. The method, boiled down:
as §3

The test system of data set [10] is CLL. The data set can be described thus: Induction of apoptosis in human CLL cells at 10 uM by Annexin/propidium iodide staining-based assay. It is filed as functional, cell-based. Particulars: TDE = time-dependent effect.
For data set [11], the system named is CLL. The data set is described as follows: (§4) Induction of apoptosis in human CLL cells after 24 hrs by Annexin/propidium iodide staining-based assay. It is filed as functional, cell-based. The method, boiled down: (§5)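 Primary CLL lymphocytes, Ficoll-Hypaque isolated from patient peripheral blood. Held fresh in RPMI 1640 with 10% autologous plasma. Dose–response over 24 h (n = 3). Apoptosis by annexin V–FITC/PI double staining and flow cytometry; IC50 derived from the dose–response.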

Data set [12] in a line: as §4. The data set is classed as functional, cell-based. Summed up:
as §5

Data set [13] is described as follows: Cytotoxicity against human UACC257 cells after 48 hrs by SRB assay. The data set is classed as functional. Particulars: UACC-257, 48 h. The method, boiled down:
as §2

Data set [14] is described as follows: Induction of [32P]-labeled 49-mer oligonucleotide duplex DNA 12 with GNC sequence at terminus (unknown origin) interstrand cross-linking at 1 mM after 16 hrs by PAGE in presence of O2-.
Data set [15] can be described thus: Induction of [32P]-labeled 49-mer oligonucleotide duplex DNA 12 with GNC sequence at terminus (unknown origin) interstrand cross-linking at 1 mM after 16 hrs by PAGE in presence of OCL-.
In a further data set the test system is SNB-19. The data set can be described thus: Cytotoxicity against human SNB19 cells after 48 hrs by SRB assay. It is filed as functional. The following applies: SNB-19, 48 h. Summed up: as §2
The test system of the next data set is TK-10. The data set is described as follows: Cytotoxicity against human TK10 cells after 48 hrs by SRB assay. The data set is classed as functional. The following applies: TK-10, 48 h. Summed up:
as §2

A further data set relates to SR. The data set can be described thus: Cytotoxicity against human SR cells after 48 hrs by SRB assay. It is filed as functional. Summed up:
as §2

Data set [16] can be described thus: Cytotoxicity against human NCI-ADR-RES cells after 48 hrs by SRB assay. The data set is classed as functional. Summed up: as §1
Another data set has as its system SK-MEL-5. The data set is described as follows: Cytotoxicity against human SK-MEL-5 cells after 48 hrs by SRB assay. The data set is classed as functional. Particulars: SK-MEL-5, 48 h. The method, boiled down: as §1
The subject of a further data set is LOX IMVI. The data set is described as follows: Cytotoxicity against human LOXIMVI cells after 48 hrs by SRB assay. It is filed as functional. Summed up:
as §3

Data set [17] has as its system CLL. The data set is described as follows: Induction of apoptosis in human CLL cells at 10 uM after 24 hrs by DCDFA assay in presence of NAC. The data set is classed as functional, cell-based.
The test system of data set [18] is CLL. The data set is described as follows: Induction of ROS generation in human CLL cells at 10 uM after 24 hrs by DCDFA assay in presence of NAC. The data set is classed as functional, cell-based. The method, boiled down: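 Primary CLL cells given compound (10 μM) with or without N-acetyl cysteine ([…]) for 24 h. Global ROS measured by DCFDA staining and flow histograms; n = 8 patient samples.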

Data set [19] can be described thus: Drug level in phosphate buffer treated with 40 mM N,N-Bis(2-chloroethyl)-4-(4,4,5,5-tetramethyl-1,3,2-dioxaborolan-2-yl)aniline after 30 mins by 1H-NMR analysis in presence of H2O2. It is filed as physicochemical. Particulars: 0.5 h. Summed up: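 1H NMR of the boronate mustard (40 mM) with H2O2 (60 mM), 30 min after H2O2 addition. Solvent was 400 mM phosphate buffer pH 8 (50 μL) in DMSO-d6 (450 μL). Read-out is conversion to the activated product.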

Turning to `CC1(C)OB(c2ccc(N(CCCl)CCCl)cc2)OC1(C)C`, in data set [1], the Drug metabolism entry is “metabolite_detected”. In addition, in data set [2], the logP amounted to 2.8. Also, the GI50 with RPMI-8226 worked out at 10.9 µM; in the data set with SW-620, 11.3 µM; in the data set with A498 it was 2.81 µM; in the data set with MDA-MB-435, 14.2 µM; in the data set on NCI-H322M, 14.7 µM; in the data set with HL-60(TB), 4.66 µM. The 50% growth inhibitory concentration (GI50) is 4.12 µM in the data set with MCF7; 11.6 µM in [13]; 8.06 µM with SNB-19; 16.7 µM with TK-10; 0.63 µM with SR; 5.33 µM in data set [16]. In addition, the GI50 in the data set on SK-MEL-5 came to 14.5 µM; in the data set on LOX IMVI it was 5.17 µM. In data set [3], the outcome was Active. Moreover, the Activity in data set [4] is 1%; in [5], 3%; in data set [6] it was 27%; in data set [7], 83%; in data set [8], “Toxic”; in data set [9], 93%. Further, the Activity result is “tde” with CLL [10], “Dose-dependent effect” with CLL [11], 5% in data set [14] and 0.9% in data set [15]. The molecule also gave an IC50 in data set [12] of 9.26 µM.
For `CC1(C)OB(c2ccc(N(CCBr)CCBr)cc2)OC1(C)C`, in data set [3], the result was Active. Besides, the Activity in data set [5] is 3%; in data set [6], 35%.
As to `CC1(C)OB(c2ccc(N(CCCl)CCBr)cc2)OC1(C)C`, the GI50 turned out to be 19.4 µM in the data set with RPMI-8226; 13.9 µM in the data set with SW-620; 5.87 µM in the data set with A498; 16.5 µM in the data set with MDA-MB-435; 32.5 µM in the data set with NCI-H322M; 5.11 µM in the data set on HL-60(TB). Moreover, the GI50 worked out at 5.03 µM in the data set on MCF7; 13.4 µM in [13]; 10.6 µM with SNB-19; 22.6 µM with TK-10; 0.66 µM in the data set with SR; 6.69 µM in data set [16]. The GI50 in the data set with SK-MEL-5 was 13.7 µM; with LOX IMVI it was 6.6 µM. In addition, in data set [3], the result was Active. The Activity in data set [5] is 3%; in data set [7], 81%; in data set [8] it was “Toxic”; in data set [9], 90%; in the data set on CLL [10], “tde”; in the data set on CLL [11], “Dose-dependent effect”. Besides, the outcome in the data set on CLL [17] and in the data set on CLL [18] was inactive. In addition, in data set [12], the IC50 is 10.8 µM. The Drug metabolism result in data set [19] was “metabolite_detected”.
Turning to `CC1(C)OB(c2ccc(N(CCBr)CCOS(C)(=O)=O)cc2)OC1(C)C`, in data set [3], the result was Active. Further, the Activity in data set [5] is 3%.
On to `CC1(C)OB(c2ccc(N(CCCl)CCOS(C)(=O)=O)cc2)OC1(C)C`, for which the GI50 with RPMI-8226 was determined as 14.7 µM; in the data set with SW-620, 11.9 µM; in the data set with A498 it was 8.59 µM; in the data set with MDA-MB-435, 15.3 µM; with NCI-H322M, 28.2 µM; in the data set with HL-60(TB), 3.88 µM. Also, the GI50 in the data set on MCF7 came to 4.44 µM; in data set [13], 13 µM; with SNB-19 it was 10.2 µM; in the data set with TK-10 it was 18 µM; in the data set with SR, 0.63 µM; in data set [16], 6.52 µM. The GI50 with SK-MEL-5 stood at 12.8 µM; with LOX IMVI it was 4.72 µM. In addition, the result in data set [3] was Active. The Activity in [4] stood at 1%; in [5] it was 3%; in data set [14], 5%; in data set [15] it was 0.9%.
